Active and inactive are the calls of the source. No cut-off for these calls is given here.
What was measured:
HCT-116 [1] = test: Induction of cell cycle arrest in human HCT-116 cells assessed as sub G0/G1 phase at 0.1 uM incubated for 24 hrs by flow cytometry analysis (Rvb=2.5%); type: functional
HCT-116 [2] = test: Induction of cell cycle arrest in human HCT-116 cells assessed as G0/G1 phase at 1 uM incubated for 24 hrs by flow cytometry analysis (Rvb=35.7%); type: functional
[3] = biological target: Mitogen-activated protein kinase 14 (Homo sapiens) (UniProt Q16539); test: Inhibition of MAPK14 (unknown origin) at 100 nM in the presence of ATP by Kinome scan method relative to control
Chain of Mitogen-activated protein kinase 14 (Homo sapiens) (Q16539 whole entry): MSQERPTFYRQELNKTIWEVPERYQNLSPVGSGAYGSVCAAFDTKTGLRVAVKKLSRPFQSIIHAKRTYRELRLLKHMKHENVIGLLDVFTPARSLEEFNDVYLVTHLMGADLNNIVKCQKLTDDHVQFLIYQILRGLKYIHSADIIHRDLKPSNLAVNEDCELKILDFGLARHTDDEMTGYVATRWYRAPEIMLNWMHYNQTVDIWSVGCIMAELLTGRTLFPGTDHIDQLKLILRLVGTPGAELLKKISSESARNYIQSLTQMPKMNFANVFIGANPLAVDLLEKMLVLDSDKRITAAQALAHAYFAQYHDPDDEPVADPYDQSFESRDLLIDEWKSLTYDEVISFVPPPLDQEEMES

[4] = biological target: Mast/stem cell growth factor receptor Kit (Homo sapiens) (UniProt P10721); test: Inhibition of KIT (unknown origin) at 100 nM in the presence of ATP by Kinome scan method relative to control
[5] = biological target: Death-associated protein kinase 1 (Homo sapiens) (UniProt P53355); test: Inhibition of DAPK1 (unknown origin) at 1000 nM in the presence of ATP by Kinome scan method relative to control
Chain of Death-associated protein kinase 1 (Homo sapiens) (P53355 whole entry, looked up): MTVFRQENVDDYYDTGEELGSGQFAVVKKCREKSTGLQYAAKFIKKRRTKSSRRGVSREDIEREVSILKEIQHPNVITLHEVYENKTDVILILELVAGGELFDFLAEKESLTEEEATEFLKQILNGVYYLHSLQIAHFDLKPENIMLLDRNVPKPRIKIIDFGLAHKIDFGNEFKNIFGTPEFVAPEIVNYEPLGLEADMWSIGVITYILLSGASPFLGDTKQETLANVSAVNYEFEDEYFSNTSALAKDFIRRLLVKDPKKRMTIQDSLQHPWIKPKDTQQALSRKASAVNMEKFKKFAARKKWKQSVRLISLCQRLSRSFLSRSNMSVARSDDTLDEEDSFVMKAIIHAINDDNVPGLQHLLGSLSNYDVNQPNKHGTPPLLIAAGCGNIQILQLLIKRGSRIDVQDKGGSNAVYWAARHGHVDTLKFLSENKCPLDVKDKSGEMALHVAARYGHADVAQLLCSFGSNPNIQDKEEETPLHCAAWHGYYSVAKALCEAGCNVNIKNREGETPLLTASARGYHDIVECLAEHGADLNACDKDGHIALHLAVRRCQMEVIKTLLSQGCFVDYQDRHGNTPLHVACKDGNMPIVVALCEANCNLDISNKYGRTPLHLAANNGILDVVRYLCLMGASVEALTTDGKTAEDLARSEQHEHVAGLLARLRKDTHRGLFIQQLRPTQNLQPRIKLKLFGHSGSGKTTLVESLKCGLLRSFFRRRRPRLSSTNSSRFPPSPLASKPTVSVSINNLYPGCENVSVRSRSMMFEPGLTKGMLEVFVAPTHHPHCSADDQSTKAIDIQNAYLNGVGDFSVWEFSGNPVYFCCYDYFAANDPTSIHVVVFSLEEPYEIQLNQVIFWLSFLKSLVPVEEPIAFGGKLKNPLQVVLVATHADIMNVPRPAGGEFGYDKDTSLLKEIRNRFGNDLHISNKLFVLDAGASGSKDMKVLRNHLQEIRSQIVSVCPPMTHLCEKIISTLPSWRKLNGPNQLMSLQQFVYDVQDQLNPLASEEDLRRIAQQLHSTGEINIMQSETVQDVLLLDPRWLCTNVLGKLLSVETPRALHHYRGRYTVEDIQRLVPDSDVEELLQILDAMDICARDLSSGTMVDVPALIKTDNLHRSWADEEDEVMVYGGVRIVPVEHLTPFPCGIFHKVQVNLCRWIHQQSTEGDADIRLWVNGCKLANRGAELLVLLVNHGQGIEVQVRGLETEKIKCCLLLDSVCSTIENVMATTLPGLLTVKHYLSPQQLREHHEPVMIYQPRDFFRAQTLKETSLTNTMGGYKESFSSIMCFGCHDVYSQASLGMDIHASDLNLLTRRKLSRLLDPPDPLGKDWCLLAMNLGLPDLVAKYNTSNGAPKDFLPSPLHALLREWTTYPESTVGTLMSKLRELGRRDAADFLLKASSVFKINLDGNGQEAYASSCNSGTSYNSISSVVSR

[6] = biological target: Dual specificity protein kinase CLK2 (Homo sapiens, UniProt P49760); test: Inhibition of N-terminal FLAG-tagged human CLK2 at 1110 nM in the presence of ATP by Kinome scan method relative to control
Chain of Dual specificity protein kinase CLK2 (P49760 whole entry, looked up): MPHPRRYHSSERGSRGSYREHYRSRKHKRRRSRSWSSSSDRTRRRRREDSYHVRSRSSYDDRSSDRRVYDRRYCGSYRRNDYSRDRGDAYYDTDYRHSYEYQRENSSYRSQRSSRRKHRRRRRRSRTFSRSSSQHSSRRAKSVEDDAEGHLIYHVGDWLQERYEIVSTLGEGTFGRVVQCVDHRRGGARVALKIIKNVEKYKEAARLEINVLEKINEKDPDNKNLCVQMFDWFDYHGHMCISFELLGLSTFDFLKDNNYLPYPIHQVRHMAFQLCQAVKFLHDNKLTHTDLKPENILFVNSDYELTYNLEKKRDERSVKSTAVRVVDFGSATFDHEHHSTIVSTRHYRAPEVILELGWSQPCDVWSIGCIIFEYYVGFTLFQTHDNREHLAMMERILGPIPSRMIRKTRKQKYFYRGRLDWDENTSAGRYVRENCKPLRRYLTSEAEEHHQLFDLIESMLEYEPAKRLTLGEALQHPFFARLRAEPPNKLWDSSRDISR

HCT-116 [7] = test: Induction of apoptosis in human HCT-116 cells assessed as late apoptosis at 10 uM incubated for > 6 hrs by annexin V/PI staining based analysis (Rvb=6.12%); type: functional
HCT-116 [8] = test: Induction of apoptosis in human HCT-116 cells assessed as viable cells at 0.1 uM incubated for > 6 hrs by annexin V/PI staining based analysis (Rvb=90.04%); type: functional; details: read-out: Activity
[9] = biological target: T1, Dual specificity tyrosine-phosphorylation-regulated kinase 1A (Homo sapiens, UniProt Q13627); test: Inhibition of DYRK1A (unknown origin) using ULight-MBP peptide as substrate incubated for 10 mins in presence of ATP incubated for 45 mins by LANCE Ultra kinase assay
[10] = biological target: Focal adhesion kinase 1 (Homo sapiens) (UniProt Q05397); test: Inhibition of PTK2 (unknown origin) at 1000 nM in the presence of ATP by Kinome scan method relative to control
HCT-116 [11] = test: Induction of cell cycle arrest in human HCT-116 cells assessed as S phase at 10 uM incubated for 6 hrs by flow cytometry analysis (Rvb=39.3%); type: functional
[12] = biological target: Dual specificity protein kinase CLK1 (Homo sapiens) (UniProt P49759); test: Inhibition of CLK (unknown origin) in human HCT-116 cells assessed as induction in alternative splicing effect in S6K skipped exon incubated for 6 hrs by RT-PCR analysis; type: cell-based; details: dose 0.2-5 µM
Chain of Dual specificity protein kinase CLK1 (Homo sapiens) (P49759 whole entry, looked up, canonical isoform): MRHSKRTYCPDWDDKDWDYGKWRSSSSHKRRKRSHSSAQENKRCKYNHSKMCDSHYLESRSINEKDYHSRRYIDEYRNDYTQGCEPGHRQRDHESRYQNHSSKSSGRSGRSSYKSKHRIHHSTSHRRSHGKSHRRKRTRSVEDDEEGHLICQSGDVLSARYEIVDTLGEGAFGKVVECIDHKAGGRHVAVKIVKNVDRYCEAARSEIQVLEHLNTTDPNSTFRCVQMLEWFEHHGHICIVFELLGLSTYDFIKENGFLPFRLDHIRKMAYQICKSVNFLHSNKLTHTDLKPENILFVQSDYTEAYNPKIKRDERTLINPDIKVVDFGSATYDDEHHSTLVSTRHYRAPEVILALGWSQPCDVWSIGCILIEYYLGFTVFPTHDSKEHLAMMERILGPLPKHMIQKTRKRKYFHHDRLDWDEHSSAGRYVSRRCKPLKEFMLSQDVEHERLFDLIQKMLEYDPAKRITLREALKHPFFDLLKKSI
Procedure, shortened: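 Cells exposed to graded T3 concentrations for 6 h (chosen to avoid cytotoxicity), with a DMSO vehicle control. Total RNA was reverse-transcribed with oligo-dT primers. Targeted splice or conjoined-gene products were quantified by real-time qPCR or by targeted next-generation sequencing. Conjoined-gene isoform expression was normalized to a sequenced housekeeping gene.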

[13] = biological target: Protein kinase C alpha type (Homo sapiens) (UniProt P17252); test: Inhibition of PRKCA (unknown origin) at 1000 nM in the presence of ATP by Kinome scan method relative to control
[14] = biological target: Death-associated protein kinase 1 (Homo sapiens) (UniProt P53355); test: Inhibition of DAPK1 (unknown origin) at 100 nM in the presence of ATP by Kinome scan method relative to control
[15] = biological target: Ephrin type-A receptor 1 (Homo sapiens) (UniProt P21709); test: Inhibition of EPHA1 (unknown origin) at 1000 nM in the presence of ATP by Kinome scan method relative to control
Chain of Ephrin type-A receptor 1 (Homo sapiens) (P21709 whole entry): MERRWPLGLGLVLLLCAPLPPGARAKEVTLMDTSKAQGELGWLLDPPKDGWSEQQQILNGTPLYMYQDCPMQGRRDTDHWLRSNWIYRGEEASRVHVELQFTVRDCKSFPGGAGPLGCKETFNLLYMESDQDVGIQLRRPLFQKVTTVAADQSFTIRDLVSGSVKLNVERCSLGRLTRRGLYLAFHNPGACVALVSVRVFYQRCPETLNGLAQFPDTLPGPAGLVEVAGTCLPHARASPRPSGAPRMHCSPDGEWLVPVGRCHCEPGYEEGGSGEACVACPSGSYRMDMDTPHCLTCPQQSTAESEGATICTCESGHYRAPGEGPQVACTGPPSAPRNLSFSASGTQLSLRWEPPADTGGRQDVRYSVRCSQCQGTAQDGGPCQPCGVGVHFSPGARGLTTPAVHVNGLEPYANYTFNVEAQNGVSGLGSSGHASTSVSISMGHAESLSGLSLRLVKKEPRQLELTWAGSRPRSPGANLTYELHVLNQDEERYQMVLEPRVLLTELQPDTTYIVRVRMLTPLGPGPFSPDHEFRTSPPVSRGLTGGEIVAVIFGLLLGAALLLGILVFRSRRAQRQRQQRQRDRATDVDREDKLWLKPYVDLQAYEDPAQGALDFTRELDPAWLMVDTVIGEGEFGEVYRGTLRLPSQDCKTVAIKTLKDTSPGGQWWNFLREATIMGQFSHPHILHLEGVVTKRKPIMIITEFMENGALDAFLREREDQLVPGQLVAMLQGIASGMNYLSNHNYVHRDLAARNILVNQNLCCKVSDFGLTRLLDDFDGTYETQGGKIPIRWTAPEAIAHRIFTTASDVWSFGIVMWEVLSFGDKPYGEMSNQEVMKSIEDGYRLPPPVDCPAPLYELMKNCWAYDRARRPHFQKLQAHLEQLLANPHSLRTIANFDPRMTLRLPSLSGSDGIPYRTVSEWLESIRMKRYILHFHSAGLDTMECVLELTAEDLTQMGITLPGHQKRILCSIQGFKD

[16] = biological target: SRSF protein kinase 2 (Homo sapiens) (UniProt P78362); test: Inhibition of SRPK2 (unknown origin) at 123 nM in the presence of ATP by Kinome scan method relative to control; details: time > 6.0 hrs
[17] = biological target: Cyclin-dependent kinase 5/CDK5 activator 1 (Homo sapiens) (UniProt Q00535+Q15078); test: Inhibition of CDK5/p35 (unknown origin) at 1000 nM in the presence of ATP by Kinome scan method relative to control; type: protein-complex assay
[18] = biological target: T1, Dual specificity tyrosine-phosphorylation-regulated kinase 1A; test: Inhibition of DYRK1A (unknown origin) at 123 nM in the presence of ATP by Kinome scan method relative to control; details: time > 6.0 hrs
HCT-116 [19] = test: Induction of cell cycle arrest in human HCT-116 cells assessed as G0/G1 phase at 0.1 uM incubated for 24 hrs by flow cytometry analysis (Rvb=35.7%); type: functional
[20] = biological target: Hepatocyte growth factor receptor (Homo sapiens) (UniProt P08581); test: Inhibition of MET (unknown origin) at 1000 nM in the presence of ATP by Kinome scan method relative to control
[21] = biological target: Dual specificity protein kinase CLK1 (Homo sapiens) (UniProt P49759); test: Inhibition of CLK (unknown origin) in human MDA-MB-468 cells assessed as SRSF1 phosphorylation level incubated for 3 hrs by immunoblot analysis; type: cell-based
[22] = biological target: Cyclin-dependent kinase 1/cyclin B1 (Homo sapiens) (UniProt P06493+P14635); test: Inhibition of CDK1/cyclin B (unknown origin) at 100 nM in the presence of ATP by Kinome scan method relative to control; type: protein-complex assay
HCT-116 [23] = test: Induction of cell cycle arrest in human HCT-116 cells assessed as S phase at 1 uM incubated for 6 hrs by flow cytometry analysis (Rvb=39.3%); type: functional
[24] = biological target: Inhibitor of nuclear factor kappa-B kinase subunit beta (Homo sapiens) (UniProt O14920); test: Inhibition of IKBKB (unknown origin) at 1000 nM in the presence of ATP by Kinome scan method relative to control
HCT-116 [25] = test: Induction of cell cycle arrest in human HCT-116 cells assessed as S phase at 10 uM incubated for 24 hrs by flow cytometry analysis (Rvb=46.4%); type: functional
[26] = biological target: SRSF protein kinase 1 (Homo sapiens) (UniProt Q96SB4); test: Inhibition of SRPK1 (unknown origin) at 123 nM in the presence of ATP by Kinome scan method relative to control; details: time > 6.0 hrs
[27] = biological target: Proto-oncogene tyrosine-protein kinase Src (Homo sapiens) (UniProt P12931); test: Inhibition of SRC (unknown origin) at 1000 nM in the presence of ATP by Kinome scan method relative to control
Chain of Proto-oncogene tyrosine-protein kinase Src (Homo sapiens) (P12931 2-536 limits assumed): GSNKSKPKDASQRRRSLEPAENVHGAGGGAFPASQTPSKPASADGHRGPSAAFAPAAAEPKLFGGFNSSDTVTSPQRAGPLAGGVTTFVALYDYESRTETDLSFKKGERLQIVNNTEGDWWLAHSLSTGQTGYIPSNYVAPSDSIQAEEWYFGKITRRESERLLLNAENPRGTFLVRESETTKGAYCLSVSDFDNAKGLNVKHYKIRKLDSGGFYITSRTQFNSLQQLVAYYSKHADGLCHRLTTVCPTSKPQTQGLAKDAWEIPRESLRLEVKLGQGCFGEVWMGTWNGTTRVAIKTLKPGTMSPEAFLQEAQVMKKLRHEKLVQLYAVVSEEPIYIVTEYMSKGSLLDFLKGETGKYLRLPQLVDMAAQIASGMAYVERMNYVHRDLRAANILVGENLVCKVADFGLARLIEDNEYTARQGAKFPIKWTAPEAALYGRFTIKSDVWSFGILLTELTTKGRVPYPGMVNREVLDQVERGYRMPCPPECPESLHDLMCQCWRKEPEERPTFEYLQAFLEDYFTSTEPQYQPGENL

[28] = biological target: Serine/threonine-protein kinase mTOR (Homo sapiens) (UniProt P42345); test: Inhibition of FRAP1 (unknown origin) at 1000 nM in the presence of ATP by Kinome scan method relative to control
[29] = biological target: Dual specificity tyrosine-phosphorylation-regulated kinase 1B (Homo sapiens, UniProt Q9Y463); test: Inhibition of DYRK1B (unknown origin) at 1110 nM in the presence of ATP by Kinome scan method relative to control; details: time > 6.0 hrs
HCT-116 [30] = test: Induction of cell cycle arrest in human HCT-116 cells assessed as G2/M phase at 1 uM incubated for 6 hrs by flow cytometry analysis (Rvb=25.8%); type: functional

Structure (SMILES): CN1CCN(C(=O)C(C)(C)c2ccc(C(=O)Nc3cn4cc(-c5ccncc5)ccc4n3)cc2)CC1 [T3-CLK]
- Activity (HCT-116 [1]): 2.8%
- Activity (HCT-116 [2]): 7.3%
- inhibition [3]: 5%
- inhibition [4]: 11%
- inhibition [5]: -6%
- inhibition [6]: 100%
- Activity (HCT-116 [7]): 8.13%
- viability at 0.1 µM (HCT-116 [8]): 87.8%
- IC50 [9]: 260 nM
- inhibition [10]: -7%
- Activity (HCT-116 [11]): 45.3%
- inhibition [12]: Dose-Dependent Effect
- inhibition [13]: 4%
- inhibition [14]: -4%
- inhibition [15]: -1%
- inhibition [16]: 2%
- inhibition [17]: -1%
- inhibition [18]: 74%
- Activity (HCT-116 [19]): 38.7%
- inhibition [20]: -7%
- inhibition [21]: Active
- inhibition [22]: 8%
- Activity (HCT-116 [23]): 47%
- inhibition [24]: -5%
- Activity (HCT-116 [25]): 41%
- inhibition [26]: -3%
- inhibition [27]: 47%
- inhibition [28]: -9%
- inhibition [29]: 94%
- Activity (HCT-116 [30]): 34.6%

Source: ChEMBL document CHEMBL5696444 (Nat Commun, 2017)
